ASAP1 inh – inhibitors of human ASAP1 ArfGAP activity, primary screen, biochemical, fluorescence polarization. inhibition, % at 16.5 µM. hit rate 0.19% among 360,000. ASAP1-stimulated ARF1 GTP hydrolysis, GDP FP detection. AID 624377, 2012. Arf-GAP with SH3 domain, ANK repeat and PH domain-containing protein 1 (Homo sapiens), …; in the data active = inhibition above about 25%;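 note: 0% = vehicle with enzyme and substrate and 100% = no enzyme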
Target sequence (Q9ULH1 325-724 limits assumed): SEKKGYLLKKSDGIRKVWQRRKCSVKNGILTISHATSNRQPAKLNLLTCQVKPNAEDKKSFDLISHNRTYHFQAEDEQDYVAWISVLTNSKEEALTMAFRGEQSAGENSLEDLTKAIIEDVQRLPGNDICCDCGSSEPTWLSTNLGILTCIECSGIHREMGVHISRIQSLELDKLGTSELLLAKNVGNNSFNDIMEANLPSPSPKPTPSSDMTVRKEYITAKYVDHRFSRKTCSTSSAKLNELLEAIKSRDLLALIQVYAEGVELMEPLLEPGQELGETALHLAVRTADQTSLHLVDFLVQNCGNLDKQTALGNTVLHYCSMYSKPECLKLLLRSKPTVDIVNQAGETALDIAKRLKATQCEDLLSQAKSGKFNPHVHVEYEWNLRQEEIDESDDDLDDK
ARFGAP1 inh – inhibitors of rat ARFGAP1 GAP activity, primary screen, biochemical, fluorescence polarization, GDP tracer | Arfgap1-stimulated ARF1 GTP hydrolysis, GDP FP detection | hit rate 0.26% among 360,000 | ADP-ribosylation factor GTPase-activating protein 1 (Rattus norvegicus), Q62848 | AID 651572, 2012 | inhibition, % at 16.5 µM;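 active = inhibition above a per-plate limit, mean inhibition of low control wells plus 3 SD, cut at about 25% in these data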;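 note: 0% = DMSO wells with enzyme and 100% = wells lacking Arfgap1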
Target sequence (Q62848 1-136 limits assumed): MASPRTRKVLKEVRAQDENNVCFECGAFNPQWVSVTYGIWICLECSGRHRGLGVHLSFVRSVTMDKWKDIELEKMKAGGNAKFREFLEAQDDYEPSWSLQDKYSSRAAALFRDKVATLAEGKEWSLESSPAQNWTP
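System: truncated rat Arfgap1 GAP domain / Medium: HEPES-based buffer, pH 7.5 / Also added: N-terminally truncated human ARF1-GTP substrate / Incubation: enzyme reaction 120 min at 25 °C after 20 min preincubation / Measured by: FP of antibody-bound GDP Alexa 633 tracer, ex 620/em 688 nm / Replicates: singlicate, each compound tested once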
esBAF inh – Bmi1 luciferase reporter increase in mESCs, primary screen, esBAF inhibitor project, mouse ES cells, Bmi1 luciferase knock-in, single point. 24 h; 100% = twice the neutral-well signal. reporter increase, % at 12.5 µM. hit rate 2% among 350,000. AID 602393, 2012; in the data active = activation above about 40%;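 note: 0% = median of the plate's neutral control wells and 100% = double that signal; a rise in the Bmi1 reporter signal indicates esBAF inhibition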
SMARCA2 activ – SMARCA2 (BRM) function activators, primary screen, cell-based, luminescence, high throughput; MG213 cells, MMTV-luciferase reporter, dexamethasone, overnight; activation, % at 9.1 µM; hit rate 1% among 370,000; AID 652017, 2013; in the data active = activation above about 7.8%;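 note: 0% = vehicle wells and 100% = reference activator wells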
The depositor's hits bear a star; x = not tested or not shown. Hits are enriched below; roughly 2.6% of the tested compounds scored in any of these assays.

SMILES	ASAP1 inh	ARFGAP1 inh	esBAF inh	SMARCA2 activ
COc1ccc(OCC(=O)N/N=C(\C)c2cccs2)cc1	2	6	x	2
Fc1cccc(Nc2ncnc3c2cnn3-c2ccccc2)c1	8	9	57*	-2
Brc1cccc(-c2nc(-c3ccncc3)no2)c1	10	0	57*	7
COc1ccccc1NC(=O)N1C[C@@H](O)COC[C@@H]2O[C@H](CC(=O)NCc3ccccc3)CC[C@H]21	x	x	2	x
c1ccc2c(c1)NC1(CCCC1)n1c-2nc2ccccc21	5	7	75*	6
CCO/N=C(\C)c1c(O)cc(C(C)C)n(-c2ccccc2)c1=O	-3	0	x	-1
COC(=O)c1ccc(/C=C/c2ccc3cccc(OC)c3n2)cc1	8	-7	x	1
Cc1cccc(-n2ncc3c(NCc4cccnc4)ncnc32)c1	-1	5	88*	2
Clc1cccc(-c2cc3nc4c(c(NCc5ccco5)n3n2)CCCC4)c1	7	4	44*	6
O=C(N/N=C\c1cn(-c2ccccc2)nc1-c1ccccc1)c1ccc2c(c1)OCO2	4	1	44*	0
COc1cc(NC(=O)c2cc3sccc3n2C)cc(OC)c1	-2	-1	42*	4
CNc1cc(-c2cnn(CC(C)C)c2)ncn1	0	1	51*	1
CCOc1ccc(/C=C/C(=O)Nc2ccc(C(N)=O)cc2)cc1OC	5	10	x	1
COc1ccc(Cl)cc1NC(=S)N1CCN(C(=O)c2ccco2)CC1	-3	39*	-4	0
Cc1cccc(OCC(=O)Nc2sc3c(c2C#N)CCC3)c1	8	11	84*	-1
COc1ccc(NC(=O)Nc2cccc3c2O[C@H](CN(C)S(=O)(=O)c2ccc(C)cc2)[C@@H](C)CN([C@@H](C)CO)C3=O)cc1	x	x	-1	x
O=C(Cc1ccccc1)N1CC[C@@H]2[C@@H](CO)Nc3ccc(Br)cc3[C@@H]21	x	x	-3	x
COc1ccc(S(=O)(=O)Nc2ccc3c(c2)C(=O)N([C@@H](C)CO)C[C@@H](C)[C@H](CN(C)Cc2ccc(C(F)(F)F)cc2)O3)cc1	x	x	2	x
CCN1CCN(c2cc(C)c3cc(NC(=O)c4ccc5c(c4)OCO5)ccc3n2)CC1	7	15	5	4
O=C(Nc1ccccc1)C1CC2CCC1C2 (configuration not stated)	-8	16	2	2
O=c1c2c3c(sc2nc2n1CCCC2)CCC3	8	10	3	1
O=C(N/N=C/c1cccnc1)c1cc2ccccc2o1	1	18	8	-4
Cc1ccc(-c2nc(-c3ccccc3)no2)cc1	-5	-9	x	7.8*
CCOC(=O)c1cc(-c2ccccc2)nn1Cc1cc(CC)no1	6	9	61*	3
COc1ccc(S(=O)(=O)Nc2ccc3c(c2)CC(=O)N([C@H](C)CO)C[C@@H](C)[C@@H](CN(C)S(C)(=O)=O)O3)cc1	x	x	-2	x
SMILES	ASAP1 inh	ARFGAP1 inh	esBAF inh	SMARCA2 activ
Cc1noc(C)c1NC(=O)N(C)C[C@H]1OCCCC[C@@H](C)Oc2ccc(NS(=O)(=O)c3cn(C)cn3)cc2C(=O)N([C@@H](C)CO)C[C@H]1C	x	x	1	x
CCOC(=O)c1sc2nc(-c3ccccc3)ccc2c1N	-9	3	x	1
Cc1cc(C)c2c(N)c(C(=O)N/N=C/c3cccnc3)sc2n1	4	-9	x	5
CCOC(=O)c1ccc(-n2c(CN3CCN(CC)CC3)nc3ccc([N+](=O)[O-])cc3c2=O)cc1	6	-6	-2	7.9*
CCN(C(=O)CN(C)Cc1c(F)cccc1Cl)c1c(N)n(Cc2ccccc2)c(=O)[nH]c1=O	9	8	x	-1
O=C(O)c1cc(NN=C2CCN(Cc3ccccc3)CC2)ccc1Cl	-8	2	51*	4
COc1ccc(NC(=O)Nc2cccc3c2O[C@@H](CN(C)C(=O)Nc2ccccc2)[C@H](C)CN([C@H](C)CO)C3=O)cc1	x	x	1	x
O=C1C(C=NCCCn2ccnc2)=C(O)c2ccccc21	6	2	53*	-3
CCn1c2ccc(C)cc2c2nnc(SCCN3CCOCC3)nc21	4	13	x	5
COc1cccc(OCc2cc(C(=O)N(C)CCOc3ccc(C)cc3)no2)c1	6	-4	67*	2
O=C(C[C@H]1CC[C@H](NC(=O)c2cccc(F)c2)[C@H](CO)O1)Nc1nccs1	x	x	0	x
Cc1c(C(=O)Nc2ccc3c(c2)CCC3)cccc1[N+](=O)[O-]	2	3	82*	3
CC(=O)Nc1ccc(NC(=O)COC(=O)CCc2nc3ccccc3s2)cc1	6	-5	9	-4
CO[C@@H]1CN(C)C(=O)c2ccc(NS(C)(=O)=O)cc2OC[C@H](C)N(C(=O)C2CCCCC2)C[C@@H]1C	x	x	-5	x
COc1ccc(CCN2CC(C(=O)NCCc3ccccc3C(F)(F)F)CCC2=O)cc1 (configuration not stated)	0	3	49*	0
COc1ccc(NC(=O)c2ccc(C)cc2)cc1	9	2	-30	2
CC(O)(c1cccc(F)c1)c1nc(-c2ccc(Cl)cc2)cs1 (configuration not stated)	14	6	-2	-5
COc1cc(/C=C2/C(=N)N3C(SC)=NSC3=NC2=O)ccc1OC(=O)c1ccco1	16	1	46*	3
COc1ccc(NC(=O)NCCN2C(=O)C3C4C=CC(C4)C3C2=O)cc1 (configuration not stated)	2	4	58*	1
CS(=O)(=O)c1ccc2nc(NC(=O)Nc3ccccc3F)sc2c1	-11	2	-5	7
CCc1nnc(NS(=O)(=O)c2ccc(N/C=C\C(=O)c3cccc(OC)c3)cc2)s1	8	4	x	7.9*
CC(=O)Nc1ccc(C(=O)CSc2nnnn2C)cc1	7	7	2	-1
C[C@H](CO)N1C[C@H](C)[C@@H](CN(C)CC2CC2)Oc2ccc(NS(C)(=O)=O)cc2CC1=O	x	x	4	x
CO[C@H]1CN(C)C(=O)c2cc(NC(=O)C3CCCC3)ccc2OC[C@@H](C)N(C)C[C@H]1C	x	x	1	x
O=C(Nc1nccs1)c1ccc(-c2ccc(Cl)cc2Cl)o1	-5	-12	x	0
CC(=O)Nc1ccc(-c2csc(NCc3ccco3)n2)cc1	8	-3	x	4
CC(C)(C)c1ccc(/C=C/C(=O)N2CCCCC2)cc1	7	14	47*	3
O=C(NC(=S)Nc1ccc2ncccc2c1)c1ccccc1	2	1	67*	4
Cc1csc(NC(=O)c2ccc(COc3ccccc3)o2)n1	-4	-1	63*	-3
O=Cc1cccn1-c1cccnc1	3	1	x	7.9*

Screens deposited in PubChem BioAssay by several laboratories.
